# INS-1E rescue: rescue of cytokine-induced death in INS-1E beta cells; AID 488910; protection from cytokine-induced ATP loss, % at 10 µM; hit rate 0.1% among 20,000; INS-1E cytokine-induced death, ATP luminescence, 48 h; normalised: neutral wells 0, positive control 100;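 active = mean replicate protection from cytokine-induced ATP loss at least 50% and at least 75% of replicates each reaching 50%; inconclusive = meets only one of the two criteria, mean or replicate share; inactive = fails both the mean and replicate share criteria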
#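 assay system = INS-1E rat insulinoma cells | amount = 8000 cells per well | medium = phenol-red-free RPMI with 5% fetal bovine serum | doses = one compound concentration, pin transfer | timing = 48 h cytokine plus compound treatment, 10 min reagent incubation | also added = IL-1β, TNF-α and IFN-γ cytokine mix | signal = CellTiter-Glo luminescence measuring cellular ATP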
# T cruzi HTS: intracellular Trypanosoma cruzi inhibition. intracellular Trypanosoma cruzi in host cells, plate reader. AID 651903. hit rate 4.9% among 22,000. activity score (inhibition), % at 5.01 µM; in the data active = activity score above about 55%; inconclusive = no clear call, values can overlap the other calls;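 note: parasites and compound incubated about four days before reading; 0% = median of neutral control wells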
# A1 apoptosis 2: blocks A1, raising caspase activity; caspase activation, % (no concentration beside the values); 24,000 tested, under 10 active; MEF A1-2A-BIM cells, caspase-Glo luminescence, 3 h; percent of clofoctol response, DMSO zero; AID 2465; in the data active = caspase activation above about 5.9%; inconclusive = no clear call, values can overlap the other calls; inactive = below about 2.2%
#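 Material: A1-2A-BIM-expressing MEF cells. Buffer or medium: RPMI-1640 plus 10% FBS. Incubation: cells settled overnight, compound exposure 3 h at 37 °C, 5% CO2. Signal: Caspase-Glo 3/7 luminescence, 1 h at room temperature.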
# The depositor's hits bear a star; ? = inconclusive; · = no result shown. This is one part of a sample in which hits are shown more often than they occur.
SMILES,INS-1E rescue,T cruzi HTS,A1 apoptosis 2
C[C@@H]1CN([C@H](C)CO)C(=O)c2cccc(NC(=O)Nc3ccc(C(F)(F)F)cc3)c2O[C@@H]1CN(C)Cc1ccc(-c2ccccc2)cc1,-59.3,34.0,-0.2
Cc1noc(C)c1S(=O)(=O)Nc1ccc2c(c1)CC(=O)N([C@@H](C)CO)C[C@H](C)[C@@H](CN(C)Cc1ccccc1)O2,2.4,26.6,-0.6
C[C@@H]1CCCCO[C@H](CN(C)CC2CCCCC2)[C@@H](C)CN([C@H](C)CO)C(=O)c2cc(NC(=O)Nc3cccc4ccccc34)ccc2O1,-32.8,63.5*,·
C[C@H]1CN([C@@H](C)CO)C(=O)c2cccc(NS(=O)(=O)c3ccccc3)c2O[C@@H]1CN(C)Cc1ccc(Oc2ccccc2)cc1,-4.4,12.9,-0.9
C[C@H]1CN([C@@H](C)CO)C(=O)Cc2cc(NC(=O)Nc3cccc4ccccc34)ccc2O[C@@H]1CN(C)Cc1ccc(C(=O)Nc2ccccc2N)cc1,-14.2,37.9,-1.7
C[C@H](CO)N1C[C@H](C)[C@@H](CN(C)C(=O)Nc2ccc(C(F)(F)F)cc2)Oc2ccc(NC(=O)Nc3ccc(C(F)(F)F)cc3)cc2C1=O,-102.5,?,·
C[C@@H]1CCCCO[C@@H](CN(C)Cc2ccncc2)[C@@H](C)CN([C@@H](C)CO)C(=O)c2cc(NC(=O)Nc3ccc(C(F)(F)F)cc3)ccc2O1,·,·,0.1
C[C@@H]1CCCCO[C@H](CN(C)C(=O)Nc2ccc(C(F)(F)F)cc2)[C@@H](C)CN([C@H](C)CO)C(=O)c2cc(NC(=O)Nc3ccc(C(F)(F)F)cc3)ccc2O1,-23.1,65.1*,-0.3
O=C(CCCCCC(=O)Nc1ccccc1O)N/N=C/c1ccc(CO)o1,12.9,-4.4,0.5
C[C@H]1CCCCO[C@H](CN(C)C(=O)Nc2ccc(C(F)(F)F)cc2)[C@@H](C)CN([C@@H](C)CO)C(=O)c2cc(NC(=O)NC3CCCCC3)ccc2O1,·,·,1.8
C[C@H](CO)N1C[C@H](C)[C@H](CN(C)S(=O)(=O)c2cccs2)Oc2ncc(-c3cc4ccccc4o3)cc2C1=O,·,67.2*,-0.4
O=C(N/N=C/c1ccc(-n2ccnc2)cc1)c1ccccn1,-1.5,7.3,-9.0
O=C(CCCCCCC(=O)N/N=C/c1ccc(O)cc1)NO,·,·,-1.6
COc1ccc(S(=O)(=O)N(C)C[C@H]2Oc3c(NC(=O)Nc4ccc(C(F)(F)F)cc4)cccc3C(=O)N([C@@H](C)CO)C[C@H]2C)cc1,-101.9,67.1*,-0.3
CCCCCCC/C=N/NC(=O)CCCCCCC(=O)O,-1.5,-7.0,·
C/C(=N\O)C(=O)NCCCCCNC(=O)OCc1ccccc1,·,·,0.4
C[C@H](CO)N1C[C@H](C)[C@H](CN(C)Cc2ccc(Cl)c(Cl)c2)Oc2c(NC(=O)Nc3ccc4c(c3)OCO4)cccc2C1=O,-22.8,81.9*,·
O=C(NO)c1ccc(C(=O)N/N=C/c2ccoc2)cc1,5.7,1.4,0.3
C[C@H](CO)N1C[C@H](C)[C@@H](CN(C)Cc2ccc(Oc3ccccc3)cc2)Oc2c(NC(=O)CCCCCC(=O)Nc3ccccc3N)cccc2C1=O,·,·,0.1
C[C@@H]1CN([C@H](C)CO)C(=O)c2cccc(NC(=O)c3ccncc3)c2O[C@H]1CN(C)Cc1ccc2c(c1)OCO2,-9.4,87.1*,0.6
C[C@@H]1CCCCO[C@@H](CN(C)C(=O)Nc2ccc(C(F)(F)F)cc2)[C@@H](C)CN([C@H](C)CO)C(=O)c2cc(NC(=O)Cc3ccccc3)ccc2O1,-5.3,59.4*,·
CC(C)=CCC[C@@H](C)C/C=N/NC(=O)c1cccc(C(=O)NO)c1,-5.3,-3.7,-0.3
C[C@H](CO)N1C[C@H](C)[C@H](CN(C)Cc2ccccc2)Oc2ccc(NC(=O)Nc3ccc(C(F)(F)F)cc3)cc2CC1=O,-5.3,66.1*,·
C[C@@H]1CN([C@H](C)CO)C(=O)Cc2cc(NC(=O)Nc3ccc(F)cc3)ccc2O[C@@H]1CN(C)Cc1ccc(Cl)c(Cl)c1,-13.5,68.1*,0.2
C[C@H](CO)N1C[C@H](C)[C@H](CN(C)Cc2ccc(Cl)c(Cl)c2)Oc2c(NC(=O)Nc3ccccc3)cccc2C1=O,-46.2,15.9,0.1
Cc1noc(C)c1S(=O)(=O)N(C)C[C@H]1Oc2ccc(NC(=O)CCCN(C)C)cc2C(=O)N([C@H](C)CO)C[C@@H]1C,11.8,-21.9,-0.5

# Source: PubChem
